Test [1] relates to MCF7. As to the kind of experiment: Antiproliferative activity against human MCF7 cells after 48 hrs by MTT assay. The class given is functional, cell-based. The following applies: MCF7, 48 h. In outline:
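MCF-7 (ATCC) grown in DMEM + 10% heat-inactivated FBS, penicillin/streptomycin, 37 °C, 5% CO2. Exponential cells seeded 4.0×10^3/well; after 24 h treated with a range of concentrations for 48 h in the dark. Medium refreshed, then MTT (1 mg/mL) for 4 h; formazan dissolved in DMSO, OD 570 nm. 0.5% DMSO negative control. IC50 from log concentration–viability curves.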
For orientation: Formazan colour is commonly taken as a measure of viable cells.

The test system of test [2] is MCF7. As to the kind of experiment: Cell cycle arrest in human MCF7 cells assessed as accumulation at G2/M phase at IC50 concentration after 24 hrs using propidium iodide staining by flow cytometry. Format: functional, cell-based.
For test [3], the system named is MCF7. As to the kind of experiment: Cell cycle arrest in human MCF7 cells assessed as accumulation at sub-G1 phase at IC50 concentration after 24 hrs using propidium iodide staining by flow cytometry. Format: functional.

≈ marks a conversion by molar mass, not a printed value. Calls of active or inactive are those of the source. The calls are words filed in the database; no cut-off is given here.

For the compound `C[C@@H]1C[C@@H]2OC(=O)[C@@H](C)[C@H]2C[C@]2(C)[C@@H](O[C@@H]3O[C@H](CO)[C@@H](O)[C@H](O)[C@H]3O)CC[C@@H]12`, the IC50 (as a rule, the concentration that gives 50% inhibition) in the test on MCF7 [1] is above 50 µg/mL.
With `C=C1C(=O)O[C@@H]2C[C@](C)(O)C3=CC[C@](C)(O)[C@@H]3C[C@H]12`, in the test with MCF7 [1], the IC50 turned out to be 38.8 µg/mL (≈ 147 µM).
In the test on MCF7 [1], `C=C1C(=O)O[C@@H]2C[C@]3(C)[C@@H](CC[C@H](C)OC(C)=O)[C@@H]3C[C@H]12` gave an IC50 of 9.4 µg/mL (≈ 32.2 µM). The outcome in the test with MCF7 [2] was Active. For the same compound, the Activity with MCF7 [3] is above 5%.
The compound `C=C1C(=O)O[C@H]2C[C@](C)(O)C3=CC[C@](C)(O)[C@@H]3C[C@H]12` showed a half-maximal inhibitory concentration (IC50) with MCF7 [1] of 31.9 µg/mL (≈ 121 µM).
On the same count and under the same terms, under `C=C1C(=O)O[C@@H]2C[C@](C)(O)C3=CC[C@@](C)(O)[C@@H]3C[C@H]12` stands 26.5 µg/mL (≈ 100 µM); under `C=C1C[C@H](O)C[C@]2(C)C[C@H]3OC(=O)[C@@H](C)[C@H]3C[C@@]12O`, above 50 µg/mL; under `C/C(=C\CO)CC[C@@H]1[C@@]2(C)CCCC(C)(C)[C@@H]2CC[C@@]1(C)O`, 18.6 µg/mL (≈ 60.3 µM).
As for `C=C1C(=O)O[C@@H]2C[C@@H](C)[C@@H]3CCC(=O)[C@@]3(C)C[C@H]12`, half-maximal inhibition in the test on MCF7 [1] (IC50) was put at 3.9 µg/mL (≈ 15.7 µM).
The same measure, in the same setting: under `C=C1C(=O)O[C@H]2C=C(C)[C@@H]3CC[C@](C)(O)[C@@H]3C[C@H]12` [4-EPI-ISOINUVISCOLIDE] stands 16.3 µg/mL (≈ 65.6 µM); under `C[C@@H]1C(=O)O[C@@H]2C[C@@]3(C)O[C@@H]3C[C@H](O)[C@@]3(C)O[C@@H]3C[C@H]12` [CARABROLACTONE A], above 50 µg/mL.
With `C=C1C(=O)O[C@H]2C[C@@H](C)[C@@H]3CC[C@H](O)[C@@]3(C)[C@@H](O)[C@H]12` [CARABROLACTONE B], the half-inhibitory concentration (IC50) in the test on MCF7 [1] is 10.7 µg/mL (≈ 40.2 µM).
`COc1cccc2c1C(=O)c1c(O)c3c(c(O)c1C2=O)C[C@@](O)(C(C)=O)C[C@@H]3O[C@H]1C[C@H](N)[C@H](O)[C@H](C)O1` [DAUNORUBICIN] returned an IC50 in the test on MCF7 [1] of 0.5 µg/mL (≈ 0.948 µM).
In the test on MCF7 [1], `O=c1[nH]cc(F)c(=O)[nH]1` [FLUOROURACIL] showed an IC50 of 14.1 µg/mL (≈ 108 µM). Compared with the last compound, the IC50 is about 28-fold higher.
`C=C1C(=O)O[C@H]2C[C@@](C)(O)C3=CC[C@](C)(O)[C@@H]3C[C@H]12` [GUAIANOLIDE]: the concentration for half-maximal inhibition (IC50) with MCF7 [1] is 31.7 µg/mL (≈ 120 µM). Also, in the test with MCF7 [2], the result was Active. Besides, the Activity with MCF7 [3] was above 5%.
For the compound `C=C1C(=O)O[C@@H]2C[C@@]3(C)C[C@@H](O)CC(=C)[C@@H]3C[C@H]12` [IVALIN], in the test on MCF7 [1], the IC50 worked out at 12.5 µg/mL (≈ 50.3 µM).
Turning to `C=C1C(=O)O[C@H]2C[C@@H](C)[C@@H]3CC[C@H](O)[C@@]3(C)C[C@H]12` [PSEUDOGUAIANOLIDE], in the test with MCF7 [1], the IC50 was 9.8 µg/mL (≈ 39.1 µM). Further, the result in the test with MCF7 [2] was Active.
Compound `C=C1C(=O)O[C@@H]2C[C@@]3(C)CCCC(=C)[C@]3(O)C[C@H]12` [TELEKIN] showed an IC50 with MCF7 [1] of 3 µg/mL (≈ 12.1 µM). Further, the result in the test on MCF7 [2] was Active.
In the test with MCF7 [1], `C=C1C(=O)O[C@@H]2C[C@H](C)C(CCC(C)=O)=CC[C@H]12` [TOMENTOSIN] yielded an IC50 above 50 µg/mL.
The same measure, in the same setting: under `C/C(=C\CO)CCC[C@H](C)CCC[C@H](C)CCCC(C)C` [TRANS-PHYTOL] stands above 50 µg/mL.
